IMP-1 inhibitor: IMP-1 metallo-beta-lactamase inhibitors, primary screen, biochemical, epi-absorbance readout, Pseudomonas aeruginosa enzyme; actives 0.45% (n = 290,000); inhibition, % at 5.6 µM; purified IMP-1, nitrocefin hydrolysis, epi-absorbance fluorescence; AID 1556, 2009;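 active means inhibition above the mean plus 3 SD of all compounds in the same screening run, cut at about 4.5% in these data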;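 further: 0% = IMP-1 with DMSO and 100% = DMSO wells lacking enzyme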
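Assay system: purified recombinant IMP-1 beta-lactamase. Input: IMP-1 0.2 nM before substrate addition. Buffer or medium: Zinc- and detergent-supplemented HEPES buffer, pH 7.1. Schedule: 25 °C, 15 min preincubation, 25 min reaction. Signal: Epi-absorbance fluorescence, 480 nm excitation, 530 nm emission. Evaluation: percent inhibition from optical density relative to buffer-blank wells.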
M18AAP inhibitor: PfM18AAP inhibitors, malaria aminopeptidase, primary screen, biochemical, QFRET, recombinant enzyme. M18 aspartyl aminopeptidase (Plasmodium falciparum 3D7). H-Glu-NHMec fluorogenic cleavage. inhibition, % at 7.35 µM. actives 1.2% (n = 290,000);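 active means inhibition above the campaign mean inhibition over all tested compounds plus 3 SD, cut at about 28% in these data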;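 further: 0% = plate median of test compound wells and 100% = 2 mM ZnCl2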
CTSL1 counter: Fasciola hepatica cathepsin L1 inhibitors, primary screen, counter-screen for PFM18AAP inhibitor project, biochemical, QFRET, fluorogenic peptide substrate; recombinant F. hepatica cathepsin L1, Z-Leu-Arg-MCA fluorescence; inhibition, % at 5.96 µM; actives 0.49% (n = 300,000); AID 1906, 2009;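 active means inhibition above the mean of all tested compounds plus 3 SD, set per screening campaign, cut at about 17% in these data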;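 further: 0% = plate median of test compound wells and 100% = 1 µM Z-Phe-Ala-diazomethylketone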
VIM-2 inh: VIM-2 metallo-beta-lactamase inhibitors, primary screen, biochemical, epi-absorbance readout, Pseudomonas aeruginosa enzyme; purified VIM-2, nitrocefin hydrolysis, epi-absorbance fluorescence; inhibition, % at 5.6 µM; actives 0.89% (n = 290,000);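 active means inhibition above the mean of all tested compounds plus 3 SD, cutoff set per screening run, cut at about 7.5% in these data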;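 further: red hydrolysis product quenches plate fluorescence so inhibitors raise well fluorescence; 0% = enzyme with DMSO and 100% = DMSO without enzyme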
Starred values were filed as active, the others as inactive; x = no result given. Compounds with a hit are over-represented: about 2.7% of the library has one in this group of screens.

SMILES | IMP-1 inhibitor | M18AAP inhibitor | CTSL1 counter | VIM-2 inh
CCCCC(=O)N(Cc1ccc(-c2ccccc2-c2nn[nH]n2)cc1)[C@H](C(=O)O)C(C)C | 11* | 2 | 1 | -3
Cc1c(C#N)c(NC(=O)CCl)n(Cc2cccs2)c1C | -1 | -4 | 51* | -1
Cc1ccc(C)c(CSc2nnc([C@@H]3CCCN3)o2)c1 | 5.0* | -9 | 5 | 3
CCOc1ccc(N2C(=O)C(Cl)=C(Nc3ccccc3O)C2=O)cc1 | -3 | 33* | 17* | 3
Oc1c(Br)cc(Br)cc1/C=N/n1c(-c2ccccc2)n[nH]c1=S | 22* | 15 | -9 | -1
Cc1ccc(-c2nn(C)c(=O)c3ccccc23)cc1CN1CCCCC1 | -4 | 0 | 1 | 9.2*
C=CCC1c2cccc(C(=O)O)c2C(=O)N1c1cccc(C)c1 (stereo not given) | -6 | 2 | 9 | 11*
O=C(NN1C(=O)C2C(c3ccccc3)C=CC(c3ccccc3)C2C1=O)c1ccncc1 (stereo not given) | 12* | -4 | 0 | 0
CSc1nc2nccc(-c3ccc4c(c3)OCO4)n2n1 | -6 | 4 | 5 | 11*
Cc1ccccc1Nc1cc2ccccc2c(=O)[nH]1 | -3 | 1 | 83* | -1
CCc1nc(NCCCN2CCOCC2)c2oc3ccccc3c2n1 | -3 | 6 | -1 | 11*
N#Cc1c(NC(=O)CSc2ncnc3sccc23)oc(-c2ccco2)c1-c1ccco1 | 7.0* | 28 | 0 | 2
COc1ccccc1NC(=S)N(CCN1CCCCCC1)Cc1cccs1 | -4 | -2 | -1 | -4
COc1ccc(NC(=O)C2C3C=CC4(O3)C2C(=O)N(CCN2CCCCC2)C4C(=O)NC2CCCCC2)cc1 (stereo not given) | -2 | 5 | 40* | 2
Cc1nnc(NC(=O)CSc2nnc(CNC(=O)c3ccc(F)cc3)o2)s1 | 1 | 16 | -3 | -4
CCC(C)NCCOCCOc1ccc(Br)cc1 (stereo not given) | -1 | -12 | 0 | 1
C/C(=N\NC(=O)c1ccc([N+](=O)[O-])cc1)c1c(O)cc(C)oc1=O | -1 | 5 | 3 | -7
C=CCC1c2cccc(C(=O)O)c2C(=O)N1c1cccc(OC)c1 (stereo not given) | -4 | -1 | 2 | 4
COc1ccccc1C(=O)NNc1ncc(C)s1 | -5 | 31* | -1 | -2
Cc1c(OC(=O)CNC(=O)OC(C)(C)C)ccc2c3c(c(=O)oc12)CCC3 | -1 | 8 | -2 | 23*
O=C(O)CCCNC(=O)c1nn(Cc2ccccc2)c(=O)c2ccccc12 | -1 | -11 | 6 | -3
CCN(CC)CCCN(Cc1cc2cc3c(cc2[nH]c1=O)OCCO3)C(=O)Nc1ccc(F)cc1 | -2 | 6 | -2 | -3
S=C(Nc1ccc(Oc2ccccc2)cc1)N1CCOCC1 | -2 | 3 | 0 | -1
CCCCOc1ccc(S(=O)(=O)N2CCN(c3ccc(N4CCN(CC)CC4)nn3)CC2)cc1 | x | x | 18* | x
Cc1ccc(-c2cc(C(F)(F)F)n3nc(C(=O)N4CCN5CCCC5C4)cc3n2)cc1 (stereo not given) | 0 | -2 | -1 | 10*
SMILES | IMP-1 inhibitor | M18AAP inhibitor | CTSL1 counter | VIM-2 inh
CC[C@H](C)[C@@H]1NC(=O)c2cc([N+](=O)[O-])cc(I)c2NCC[C@@H](C(N)=O)NC(=O)[C@H](CCCN=C(N)N)NC1=O | -3 | 5 | -2 | -2
CC(=O)Nc1ccc(N(C(=O)Cn2nnc3ccccc32)C(C(=O)NC2CCCC2)c2ccc(O)c(O)c2)cc1 (stereo not given) | 2 | 65* | -1 | 1
Cc1cccn2c(=O)c3cc(C(=O)N4CC(C)CC(C)C4)sc3nc12 (stereo not given) | -2 | -3 | 0 | 12*
COc1ccc(C2=Nn3c(nnc3C(F)(F)F)SC2)cc1 | -2 | -9 | 2 | 1
CCOc1ccc(-c2noc(CCC(=O)NCC3CCCO3)n2)cc1OC (stereo not given) | -4 | -2 | -5 | -1
CCOc1ccc(S(=O)(=O)NNS(=O)(=O)c2ccc(C)cc2C)cc1 | -3 | 15 | 1 | -1
COC(=O)c1sccc1NC(=O)C1CC(C)=C(C)CC1C(=O)O (stereo not given) | 0 | -10 | 3 | 8.4*
O=C(CSc1ccccc1)N1CCN(c2ccc(F)cc2)CC1 | x | x | 17* | x
O=C1COc2ccc(C(=O)COc3ccc([N+](=O)[O-])cc3)cc2N1 | 0 | 0 | -3 | 0
Cc1ccc(-c2nnc3c4ccccc4c(C)nn23)cc1S(=O)(=O)N1CCN(C)CC1 | -2 | 4 | 0 | 12*
COc1ccc(N=Cc2cc(Cc3ccccc3Cl)cc([N+](=O)[O-])c2O)cc1OC | 0 | 9 | -3 | -4
CC(=O)NC1C(=O)N(CCN2CCOCC2)c2ccc(Br)cc21 (stereo not given) | -4 | 30* | -9 | -2
COc1ccccc1N1CCN(C(=O)C(C)CS(=O)(=O)c2ccc3c(c2)NC(=O)CS3)CC1 (stereo not given) | 11* | -3 | 1 | -3
O=C(O)c1ccccc1Nc1ccc([N+](=O)[O-])cc1 | -4 | -12 | 2 | -1
O=C(NC1(C(F)(F)F)N=C2SCCN2C1=O)c1cccnc1 (stereo not given) | -3 | -7 | -2 | 0
Cc1cc(Oc2ccc(=O)n(C)n2)nc(=S)[nH]1 | -2 | 28* | 2 | 3
NCCNC(=O)c1c(O)c2cccc3c2n(c1=O)CCC3 | 0 | 8 | x | 12*
O=C(O)Cn1c2ccccc2c2ccccc21 | 0 | -3 | 1 | 0
CC1(C)CC(=O)C2=C(C1)OC(N)=C(C#N)[C@@H]2c1ccccc1[N+](=O)[O-] | 2 | 29* | -2 | 0
c1cnc(Oc2ccc(-c3nnco3)cc2)cn1 | -1 | 6 | -4 | 1
COc1cc(Oc2ccccc2)nc(N)n1 | x | x | 30* | x
Cc1ccc(Nc2nc(CSc3nnc(-c4cccnc4)n3-c3ccccc3C)cs2)cc1 | -2 | 3 | 47* | 1
Cc1nn(-c2ccccc2)c(N2CCCC2)c1/C=N/NC(=S)Nc1ccc(F)cc1 | x | x | 2 | x
CN=c1scc(-c2ccccc2F)n1/N=C/c1ccc(O)c(O)c1O | 0 | 31* | x | 0
CC1CCCC(NC(=O)c2ccc3c(c2)N(Cc2ccccc2)C(=O)CS3=O)C1C (stereo not given) | -2 | 3 | 2 | -2
CCOCCOC(=O)c1ccc(-n2cncn2)nc1 | -1 | -8 | 1 | -3
CC(O)c1cc2c(cc1NC(=O)c1cnn3c1NC(c1ccco1)CC3C(F)(F)F)OCO2 (stereo not given) | -3 | 29* | 0 | -2
